Experimental data published in ChEMBL document CHEMBL2375233, “Cytotoxic phorbol esters of Croton tiglium” (J Nat Prod, 2013).

System: SNU-387
Experiment: Cytotoxicity against human SNU387 cells after 48 hrs by MTT assay
Format: functional, cell-based
Conditions: SNU-387, 48 h
How it was run: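 SNU387 hepatoma cells (Shanghai Cell Bank) grown in RPMI1640 with 10% FBS, seeded in 96-well plates and exposed to test compounds at various concentrations for 48 h. Viability read by MTT, absorbance at 570 nm. IC50 calculated from concentration-response; samples assayed in triplicate, paclitaxel as positive control.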

`CCCCCCCCCCCCCCCC(=O)O[C@@H]1[C@@H](C)[C@@]2(O)[C@@H](C=C(CO)C[C@]3(O)C(=O)C(C)=C[C@@H]23)[C@@H]2C(C)(C)[C@]12OC(C)=O` and `CCCCCCCCCCCCCC(=O)O[C@@H]1[C@@H](C)[C@@]2(O)[C@@H](C=C(CO)C[C@]3(O)C(=O)C(C)=C[C@@H]23)[C@@H]2C(C)(C)[C@]12OC(C)=O` [PHORBOL MYRISTATE ACETATE] cannot be ordered by IC50: > 10 µM for the first, > 10 µM for the second.

`C/C=C(\C)C(=O)O[C@@H]1[C@@H](C)[C@]2(O)[C@@H]3C=C(C)C(=O)[C@@H]3CC(CO)=C[C@H]2[C@@H]2C(C)(C)[C@]12OC(=O)C(C)C` and `C/C=C(\C)C(=O)O[C@@H]1[C@@H](C)[C@]2(O)[C@@H]3C=C(C)C(=O)[C@@H]3CC(CO)=C[C@H]2[C@@H]2C(C)(C)[C@]12OC(=O)C(C)CC` (stereo not given in full) cannot be ordered by IC50: > 10 µM for the first, > 10 µM for the second.

`C/C=C(\C)C(=O)O[C@@H]1[C@@H](C)[C@]2(O)[C@@H]3C=C(C)C(=O)[C@@H]3CC(CO)=C[C@H]2[C@@H]2C(C)(C)[C@]12OC(C)=O` and `C/C=C(\C)C(=O)O[C@@H]1[C@@H](C)[C@]2(O)[C@@H]3C=C(C)C(=O)[C@@H]3CC(CO)=C[C@H]2[C@@H]2C(C)(C)[C@]12OC(=O)Cc1ccccc1` cannot be ordered by IC50: > 10 µM for the first, > 10 µM for the second.

`CCCCCCCCCCCC(=O)O[C@@]12[C@H](OC(=O)C(C)CC)[C@@H](C)[C@@]3(O)[C@@H](C=C(CO)C[C@]4(O)C(=O)C(C)=C[C@@H]34)[C@@H]1C2(C)C` (stereo not given in full) and `CCCCCCCCCCCC(=O)O[C@@]12[C@H](OC(C)=O)[C@@H](C)[C@@]3(O)[C@@H](C=C(CO)C[C@]4(O)C(=O)C(C)=C[C@@H]34)[C@@H]1C2(C)C` cannot be ordered by IC50: > 10 µM for the first, > 10 µM for the second.

Going from `CCCCC/C=C\C/C=C\CCCCCCCC(=O)OCC1=C[C@H]2[C@@H]3C(C)(C)[C@]3(OC(C)=O)[C@H](O)[C@@H](C)[C@]2(O)[C@@H]2C=C(C)C(=O)[C@@]2(O)C1` to `CCCCCCCC/C=C\CCCCCCCC(=O)OCC1=C[C@H]2[C@@H]3C(C)(C)[C@]3(OC(C)=O)[C@H](O)[C@@H](C)[C@]2(O)[C@@H]2C=C(C)C(=O)[C@@]2(O)C1`, the IC50 falls from 3.4 µM to 1.2 µM (2.8-fold).

`CCC(C)C(=O)O[C@@H]1[C@@H](C)[C@@]2(O)[C@@H](C=C(CO)C[C@]3(O)C(=O)C(C)=C[C@@H]23)[C@@H]2C(C)(C)[C@]12OC(=O)C(C)C` (stereo not given in full) and `C/C=C(\C)C(=O)O[C@@]12[C@H](OC(=O)C(C)CC)[C@@H](C)[C@@]3(O)[C@@H](C=C(CO)C[C@]4(O)C(=O)C(C)=C[C@@H]34)[C@@H]1C2(C)C` (stereo not given in full) cannot be ordered by IC50: > 10 µM for the first, > 10 µM for the second.

`CCCCCCCCCC(=O)O[C@@]12[C@H](OC(C)=O)[C@@H](C)[C@@]3(O)[C@@H](C=C(CO)C[C@]4(O)C(=O)C(C)=C[C@@H]34)[C@@H]1C2(C)C` and `C/C=C(\C)C(=O)O[C@@H]1[C@@H](C)[C@]2(O)[C@@H]3C=C(C)C(=O)[C@@H]3CC(CO)=C[C@H]2[C@@H]2C(C)(C)[C@]12OC(=O)CCCCCCCCC` cannot be ordered by IC50: > 10 µM for the first, > 10 µM for the second.

First: C/C=C(\C)C(=O)O[C@@H]1[C@@H](C)[C@@]2(O)[C@@H](C=C(CO)C[C@]3(O)C(=O)C(C)=C[C@@H]23)[C@@H]2C(C)(C)[C@]12OC(=O)C(C)CC (stereo not given in full)
Second: C/C=C(\C)C(=O)O[C@@H]1[C@@H](C)[C@@]2(O)[C@@H](C=C(CO)C[C@]3(O)C(=O)C(C)=C[C@@H]23)[C@@H]2C(C)(C)[C@]12OC(=O)C(C)C
The IC50 of the first is lower: 8.7 µM for the first, > 10 µM for the second. The first is the more potent here.

`CCCCCCCC/C=C\CCCCCCCC(=O)OCC1=C[C@H]2[C@@H]3C(C)(C)[C@]3(OC(C)=O)[C@H](O)[C@@H](C)[C@]2(O)[C@@H]2C=C(C)C(=O)[C@@H]2C1` and `CCCCC/C=C\C/C=C\CCCCCCCC(=O)OCC1=C[C@H]2[C@@H]3C(C)(C)[C@]3(OC(C)=O)[C@H](O)[C@@H](C)[C@]2(O)[C@@H]2C=C(C)C(=O)[C@@H]2C1` are within 1.5-fold of each other in IC50: 6.6 µM for the first, 8.1 µM for the second.

Going from `C/C=C(\C)C(=O)O[C@@H]1[C@@H](C)[C@@]2(O)[C@@H](C=C(CO)C[C@]3(O)C(=O)C(C)=C[C@@H]23)[C@@H]2C(C)(C)[C@]12OC(=O)CC` to `CC(=O)O[C@H]1C(=O)[C@@]2(C)[C@H]([C@H](OC(=O)c3ccccc3)[C@]3(O)C[C@H](OC(=O)[C@H](O)[C@@H](NC(=O)c4ccccc4)c4ccccc4)C(C)=C1C3(C)C)[C@]1(OC(C)=O)CO[C@@H]1C[C@@H]2O` [PACLITAXEL], the IC50 falls from > 10.2 µM to 0.27 µM. The second is the more potent here.
